We go through three compounds from ChEMBL document CHEMBL3994613, “Diaryltriazenes as antibacterial agents against methicillin resistant Staphylococcus aureus (MRSA) and Mycobacterium smegmatis” (Eur J Med Chem, 2017).

Data set [1] has as its system Acinetobacter baumannii. As to the kind of experiment: Antibacterial activity against Acinetobacter baumannii ATCC 19606 after 18 to 20 hrs by broth microdilution method. The class given is functional. The following applies: ATCC 19606 = CIP 70.34 = JCM 6841. In short, it runs like this: (§1)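 Broth microdilution per EUCAST in TSB broth. Inoculum prepared by CLSI direct colony suspension from 20–24 h TSA colonies, final 3×10^4 CFU/mL. Aerobic incubation for 18–20 h at 37 °C, growth read on plate reader, at least one duplicate.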

Data set [2] relates to Enterococcus faecalis. As to the kind of experiment: Antibacterial activity against vancomycin resistant Enterococcus faecalis 501 after 18 to 20 hrs by broth microdilution method. In kind it is functional. In a few lines: (§2)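 EUCAST microdilution in BHI broth. Inoculum from 20–24 h colonies on 5% sheep blood BHI agar, final 3×10^4 CFU/mL, 18–20 h aerobic at 37 °C, plate reader, at least duplicate.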

Data set [3] can be described thus: Solubility of the compound in water. In kind it is physicochemical. The following applies: buffer.
Data set [4] relates to Mycolicibacterium smegmatis. As to the kind of experiment: Bactericidal activity against Mycobacterium smegmatis MC2 155 after 96 hrs by microdilution method. The class given is functional. The note with it: str. MC2 155, 96 h. In a few lines: (§3)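 Microdilution in TSB broth. Inoculum from colonies grown 96 h on TSA, final 1×10^5 CFU/mL, aerobic 94–98 h at 37 °C, growth read on a plate reader, at least duplicate.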

A further data set relates to Saccharomyces cerevisiae. As to the kind of experiment: Antibacterial activity against Saccharomyces cerevisiae after 18 to 20 hrs by microdilution method. In a few lines: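 Microdilution in YEP broth against wild-type yeast grown on YEP agar. Final inoculum 1×10^5 CFU/mL. Read after 18–20 h aerobic incubation at 30 °C on plate reader, at least one duplicate.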
Data set [5] has as its system Escherichia coli. As to the kind of experiment: Bactericidal activity against Escherichia coli D22 after 18 to 20 hrs by microdilution method. The class given is functional.
The subject of data set [6] is Pseudomonas aeruginosa. In words: Antibacterial activity against Pseudomonas aeruginosa ATCC 27853 after 18 to 20 hrs by broth microdilution method. In kind it is functional. In short, it runs like this: (§4)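 EUCAST broth microdilution in LB broth. Inoculum from 20–24 h LB agar colonies (CLSI direct colony suspension), final 3×10^4 CFU/mL. Aerobic incubation 18–20 h at 37 °C, plate-reader read-out, at least one duplicate.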

The test system of data set [7] is Staphylococcus aureus. As to the kind of experiment: Bactericidal activity against methicillin-resistant Staphylococcus aureus USA300 after 18 to 20 hrs by microdilution method. In kind it is functional. In short, it runs like this:
(§5)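 EUCAST broth microdilution in LB broth. Inoculum prepared by direct colony suspension from 20–24 h LB agar (E. coli DH10β) or 5% sheep blood BHI agar (MRSA USA300) growth. Final inoculum 2×10^4 CFU/mL, 18–20 h aerobic at 37 °C, growth read on a plate reader, at least duplicate.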

Data set [8] concerns Staphylococcus aureus. As to the kind of experiment: Bactericidal activity against methicillin-resistant Staphylococcus aureus 1653 after 18 to 20 hrs by broth microdilution method. In kind it is functional. In short, it runs like this:
(§6)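 EUCAST broth microdilution in LB broth. Inoculum from 20–24 h colonies on 5% sheep blood BHI agar, final 3×10^4 CFU/mL, 18–20 h aerobic at 37 °C, plate reader, at least duplicate.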

For data set [9], the system named is Bacillus subtilis. As to the kind of experiment: Bactericidal activity against Bacillus subtilis ATCC 6051 after 18 to 20 hrs by broth microdilution method. In kind it is functional.
Data set [10] concerns Staphylococcus aureus. In words: Induction of membrane integrity impairment in Staphylococcus aureus USA300 assessed as cells with intact membrane at 8 ug/ml measured after 30 mins by Baclight assay relative to control. The class given is functional. In a few lines:
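LIVE/DEAD BacLight fluorescence assay. Live cells in 0.85% NaCl at OD600 0.2 were exposed to compound in DMSO for 30 min at 37 °C. Dye was then added and incubated 15 min in the dark at room temperature. Fluorescence read at ex 485 nm, em 530/630 nm. Intact membrane % came from a live/dead (isopropanol-killed) standard curve, at least triplicate, mean±SD.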

The nature of data set [11]: Stability of the compound in organic solvent. The class given is physicochemical.
In data set [12] the test system is Pseudomonas aeruginosa. In words: Antibacterial activity against Pseudomonas aeruginosa PA0001 after 18 to 20 hrs by broth microdilution method. The class given is functional. In a few lines:
as §4

A short description of data set [13]: Stability of the compound in solid state. In kind it is physicochemical.
For data set [14], the system named is Mycolicibacterium smegmatis. In words: Antimycobacterial activity against Mycobacterium smegmatis MC2 155 after 94 to 98 hrs by microdilution method. In kind it is functional. The note with it: str. MC2 155. In a few lines: as §3
Data set [15] deals with Klebsiella pneumoniae. As to the kind of experiment: Antibacterial activity against Klebsiella pneumoniae ATCC 700603 after 18 to 20 hrs by broth microdilution method. In kind it is functional. In short, it runs like this:
as §1

The test system of data set [16] is Streptococcus pneumoniae. As to the kind of experiment: Antibacterial activity against Streptococcus pneumoniae R6 after 18 to 20 hrs by broth microdilution method. The class given is functional. In a few lines:
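Broth microdilution per EUCAST in BHI broth. Inoculum from colonies on BHI agar with 5% sheep blood, final 5×10^4 CFU/mL. Read after 18–20 h anaerobic incubation at 37 °C.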

For data set [17], the system named is Escherichia coli. As to the kind of experiment: Antibacterial activity against Escherichia coli D22 after 18 to 20 hrs by microdilution method. The class given is functional. In short, it runs like this:
(§7)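 Broth microdilution per EUCAST in LB broth. Inoculum from 20–24 h colonies by CLSI direct colony suspension (LB agar for E. coli), final 2×10^4 CFU/mL. Read after 18–20 h aerobic incubation at 37 °C on plate reader, at least one duplicate.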

The subject of data set [18] is Escherichia coli. In words: Antibacterial activity against Escherichia coli DH10beta harboring pHuLUC3 after 18 to 20 hrs by microdilution method. In kind it is functional. In short, it runs like this:
as §5

In data set [19] the test system is Streptococcus pneumoniae. As to the kind of experiment: Bactericidal activity against Streptococcus pneumoniae R6 after 18 to 20 hrs by broth microdilution method. In kind it is functional.
The subject of data set [20] is Enterococcus faecalis. In words: Bactericidal activity against vancomycin resistant Enterococcus faecalis 501 after 18 to 20 hrs by broth microdilution method. In kind it is functional. In short, it runs like this:
as §2

Data set [21] concerns Escherichia coli. In words: Antibacterial activity against N43 CGSC 5583 knock out Escherichia coli after 18 to 20 hrs by microdilution method. The class given is functional. In short, it runs like this:
as §7

For data set [22], the system named is Staphylococcus aureus. As to the kind of experiment: Antibacterial activity against methicillin-resistant Staphylococcus aureus USA300 after 18 to 20 hrs by microdilution method. The class given is functional. In a few lines: as §5
The subject of data set [23] is Klebsiella pneumoniae. As to the kind of experiment: Antibacterial activity against Klebsiella pneumoniae ATCC 13882 after 18 to 20 hrs by broth microdilution method. The class given is functional. In short, it runs like this:
as §1

Data set [24] deals with Escherichia coli. In words: Bactericidal activity against Escherichia coli DH10beta harboring pHuLUC3 after 18 to 20 hrs by microdilution method. The class given is functional. In short, it runs like this:
as §5

Data set [25] can be described thus: Stability of the compound in water. The class given is physicochemical. The note with it: buffer.
The test system of data set [26] is Staphylococcus aureus. As to the kind of experiment: Antibacterial activity against methicillin-resistant Staphylococcus aureus 1653 after 18 to 20 hrs by broth microdilution method. In kind it is functional. In a few lines: as §6
Data set [27] deals with Acinetobacter baumannii. As to the kind of experiment: Antibacterial activity against Acinetobacter baumannii ATCC BAA-1605 after 18 to 20 hrs by broth microdilution method. The class given is functional. In a few lines:
as §1

In data set [28] the test system is Bacillus subtilis. In words: Antibacterial activity against Bacillus subtilis ATCC 6051 after 18 to 20 hrs by broth microdilution method. The class given is functional. In a few lines: as §7
In data set [29] the test system is Staphylococcus aureus. As to the kind of experiment: Induction of membrane integrity impairment in Staphylococcus aureus USA300 assessed as cells with intact membrane at 2 ug/ml measured after 30 mins by Baclight assay relative to control. In kind it is functional. In a few lines: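 LIVE/DEAD BacLight fluorescence assay. Dye was then added and incubated 15 min in the dark at room temperature. Intact membrane % came from a live/dead (isopropanol-killed) standard curve, at least triplicate, mean±SD.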

Converted amounts (≈) assume the structure as drawn.

As for `O=C(CCl)N(/N=N/c1ccc([N+](=O)[O-])cc1C(F)(F)F)c1ccc([N+](=O)[O-])cc1C(F)(F)F`, the MIC with Acinetobacter baumannii [1] was over 128 µg/mL; against Enterococcus faecalis [2], 1 µg/mL (≈ 2 µM); against Saccharomyces cerevisiae, over 128 µg/mL; against Pseudomonas aeruginosa [6], over 128 µg/mL; against Pseudomonas aeruginosa [12] it was over 128 µg/mL; in data set [14], 32 µg/mL (≈ 64 µM). Moreover, the MIC was over 128 µg/mL in the data set with Klebsiella pneumoniae [15]; 0.0312 µg/mL (≈ 0.0625 µM) against Streptococcus pneumoniae [16]; 0.5 µg/mL (≈ 1 µM) in the data set with Escherichia coli [17]; 128 µg/mL (≈ 256 µM) with Escherichia coli [18]; over 128 µg/mL against Escherichia coli [21]; 2 µg/mL (≈ 4 µM) in the data set on Staphylococcus aureus [22]. Further, the MIC with Klebsiella pneumoniae [23] was over 128 µg/mL; against Staphylococcus aureus [26], 0.03 µg/mL (≈ 0.06 µM); against Acinetobacter baumannii [27] it was over 128 µg/mL; in the data set on Bacillus subtilis [28], 0.0312 µg/mL (≈ 0.0625 µM). Moreover, in [3], the solubility entry is on record as “Soluble”. Also, the MBC is over 128 µg/mL in data set [4]; 16 µg/mL (≈ 32 µM) with Escherichia coli [5]; 2 µg/mL (≈ 4 µM) with Staphylococcus aureus [7]; 0.5 µg/mL (≈ 1 µM) in the data set on Staphylococcus aureus [8]; 4 µg/mL (≈ 8 µM) in the data set with Bacillus subtilis [9]; 0.125 µg/mL (≈ 0.25 µM) in the data set with Streptococcus pneumoniae [19]. Moreover, the MBC against Enterococcus faecalis [20] and in the data set with Escherichia coli [24] was over 128 µg/mL throughout. In the data set on Staphylococcus aureus [10], the Activity is 100%. For the same compound, the Stability result in [11], in data set [13] and in data set [25] was “Stable” throughout.

As for `FC(F)(F)c1cc(Cl)ccc1/N=N/Nc1ccc(Cl)cc1C(F)(F)F`, the MIC with Acinetobacter baumannii [1] is over 128 µg/mL; in the data set on Enterococcus faecalis [2] it was 2 µg/mL (≈ 4.97 µM); against Saccharomyces cerevisiae it was over 128 µg/mL; in the data set with Pseudomonas aeruginosa [12], over 128 µg/mL; in [14] it was 8 µg/mL (≈ 19.9 µM); in the data set on Klebsiella pneumoniae [15], over 128 µg/mL. In addition, the MIC against Streptococcus pneumoniae [16] was 0.5 µg/mL (≈ 1.24 µM); in the data set on Escherichia coli [17] it was 2 µg/mL (≈ 4.97 µM); against Escherichia coli [18], over 128 µg/mL; with Escherichia coli [21], over 128 µg/mL; in the data set on Staphylococcus aureus [22] it was 1 to 128 µg/mL (≈ 2.49 to 318 µM); in the data set with Klebsiella pneumoniae [23], over 128 µg/mL. Moreover, the MIC against Staphylococcus aureus [26] was 1 µg/mL (≈ 2.49 µM); against Acinetobacter baumannii [27], over 128 µg/mL; against Bacillus subtilis [28], 1 µg/mL (≈ 2.49 µM). The solubility entry in [3] was “Soluble”. Also, the MBC is 128 µg/mL (≈ 318 µM) in data set [4]; over 128 µg/mL against Escherichia coli [5]; 1 µg/mL (≈ 2.49 µM) against Staphylococcus aureus [7]; 1 µg/mL (≈ 2.49 µM) against Staphylococcus aureus [8]; 32 µg/mL (≈ 79.6 µM) with Bacillus subtilis [9]; 1 µg/mL (≈ 2.49 µM) with Streptococcus pneumoniae [19]. Also, the minimum bactericidal concentration (MBC) against Enterococcus faecalis [20] is over 128 µg/mL. For the same compound, the Stability result in [11], in data set [13] and in data set [25] was “Stable” in each case. The “Cells with intact membrane” value in the data set with Staphylococcus aureus [29] is 31.2%.

Turning to `O=[N+]([O-])c1ccc(/N=N/Nc2ccc([N+](=O)[O-])cc2Cl)c(Cl)c1`, the MIC with Saccharomyces cerevisiae was over 128 µg/mL; in [14] it was over 128 µg/mL; with Escherichia coli [18], over 128 µg/mL; in the data set on Staphylococcus aureus [22] it was 2 µg/mL (≈ 5.62 µM). The compound also had an MBC against Staphylococcus aureus [7] of 4 µg/mL (≈ 11.2 µM). Moreover, the Activity in the data set on Staphylococcus aureus [10] is listed as 64.6%.
